According to ChEMBL document CHEMBL1153183, “Pyridine containing M(1) positive allosteric modulators with reduced plasma protein binding” (Bioorg Med Chem Lett, 2010):

Experiments:
[1] = molecular target: T1, Muscarinic acetylcholine receptor M1 (Homo sapiens) (UniProt P11229); assay: Allosteric modulation of human muscarinic M1 receptor expressed in CHO cells assessed as effect on acetylcholine-induced calcium mobilization by FLIPR assay; format: functional, cell-based
T1 sequence (whole entry): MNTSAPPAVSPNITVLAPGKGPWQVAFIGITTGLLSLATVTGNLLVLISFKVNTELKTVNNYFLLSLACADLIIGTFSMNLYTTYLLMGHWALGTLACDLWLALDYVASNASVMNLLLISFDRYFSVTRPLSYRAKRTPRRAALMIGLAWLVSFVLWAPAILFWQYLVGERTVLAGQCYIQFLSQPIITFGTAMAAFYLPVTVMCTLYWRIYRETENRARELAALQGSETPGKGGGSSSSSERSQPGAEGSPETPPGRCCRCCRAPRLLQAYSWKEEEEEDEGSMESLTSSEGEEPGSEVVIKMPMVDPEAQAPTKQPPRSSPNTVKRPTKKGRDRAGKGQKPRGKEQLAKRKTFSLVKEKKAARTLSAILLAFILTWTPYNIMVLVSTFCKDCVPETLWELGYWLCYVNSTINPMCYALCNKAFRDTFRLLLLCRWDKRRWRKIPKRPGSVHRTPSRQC
How it was run: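 Human M1-expressing CHO cells; test compound added with an EC20 concentration of acetylcholine; calcium mobilization read on FLIPR384. Inflection point (IP) derived; percent max is the maximum potentiated EC20 response. Values are the mean of at least two experiments; interassay variability ±30% for IP unless otherwise noted.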

[2] = molecular target: T1, Muscarinic acetylcholine receptor M1 (Homo sapiens); assay: Allosteric modulation of human muscarinic M1 receptor expressed in CHO cells assessed as effect on acetylcholine-induced calcium mobilization by FLIPR assay relative to 1-Biphenyl-4-ylmethyl-4-oxo-1,4-dihydro-quinoline-3-carboxylic acid; format: functional, cell-based
[3] = molecular target: T1, Muscarinic acetylcholine receptor M1 (Homo sapiens); assay: Potentiation of human muscarinic M1 receptor expressed in CHO cells assessed as effect on acetylcholine-induced calcium mobilization by FLIPR assay at 30 uM
[4] = Drug level Sprague-Dawley rat cerebrospinal fluid at 10 mg/kg, po after 2 hrs
[5] = Ratio of drug level in brain to plasma Sprague-Dawley rat at 10 mg/kg, po after 2 hrs
[6] = Plasma concentration in Sprague-Dawley rat at 10 mg/kg, po after 2 hrs
[7] = Drug level Sprague-Dawley rat brain at 10 mg/kg, po after 2 hrs

IP [1] [nM]	further results	SMILES
660	–	COc1ccc(Cn2cc(C(=O)O)c(=O)c3ccccc32)cc1
169	–	O=C(O)c1cn(Cc2ccc(-c3ccnc(Cl)c3)cn2)c2c(F)cccc2c1=O
202	–	O=C(O)c1cn(Cc2ccc(-c3ccc(F)nc3)nc2)c2c(F)cccc2c1=O
78	–	CC(=O)Nc1ccc(-c2ccc(Cn3cc(C(=O)O)c(=O)c4cccc(F)c43)nc2)cc1
1300	Emax [2]: 85%	O=C(O)c1cn(Cc2cnc(-c3ccccc3)cn2)c2c(F)cccc2c1=O
130	–	CN(C)c1cccc(-c2ccc(Cn3cc(C(=O)O)c(=O)c4cccc(F)c43)cn2)c1
1540	–	CS(=O)(=O)c1cccc(-c2ccc(Cn3cc(C(=O)O)c(=O)c4cccc(F)c43)nn2)c1
57	–	O=C(O)c1cn(Cc2ccc(-c3ccc4[nH]ccc4c3)cn2)c2c(F)cccc2c1=O
67	–	O=C(O)c1cn(Cc2ccc(-c3ccc(F)cc3)cn2)c2c(F)cccc2c1=O
150	–	O=C(O)c1cn(Cc2ccc(-c3cccs3)cn2)c2c(F)cccc2c1=O
21	–	Nc1cccc(-c2ccc(Cn3cc(C(=O)O)c(=O)c4cccc(F)c43)cn2)c1
153	Emax [2]: 80%; fold change (FC) [3]: 37	O=C(O)c1cn(Cc2ccc(-c3ccccc3)cn2)c2c(F)cccc2c1=O
2320	Emax [2]: 90%	O=C(O)c1cn(Cc2ncc(-c3ccccc3)cn2)c2c(F)cccc2c1=O
169	–	O=C(O)c1cn(Cc2ccc(-c3ccc(Cl)nc3)nc2)c2c(F)cccc2c1=O
97	–	CS(=O)(=O)c1cccc(-c2ccc(Cn3cc(C(=O)O)c(=O)c4cccc(F)c43)nc2)c1
160	fold change (FC) [3]: 37; concentration at 2 h [4]: 40 nM; Kp at 2 h [5]: 0.03; concentration at 2 h [6]: 33300 nM; concentration at 2 h [7]: 430 nM	Cn1cc(-c2ccc(Cn3cc(C(=O)O)c(=O)c4cccc(F)c43)nc2)cn1
466	–	O=C(O)c1cn(Cc2ccc(-c3ccc(F)cc3)nn2)c2c(F)cccc2c1=O
114	–	Cn1cc(-c2ccc(Cn3cc(C(=O)O)c(=O)c4c(F)ccc(F)c43)nc2)cn1

IP [1] [nM]	further results	SMILES
97	–	CS(=O)(=O)c1ccccc1-c1ccc(Cn2cc(C(=O)O)c(=O)c3cccc(F)c32)nc1
100	fold change (FC) [3]: 81; concentration at 2 h [4]: 97 nM; Kp at 2 h [5]: 0.05; concentration at 2 h [6]: 12800 nM; concentration at 2 h [7]: 311 nM	O=C(O)c1cn(Cc2ccc(-c3ccc(F)nc3)cn2)c2c(F)cccc2c1=O
260	fold change (FC) [3]: 33	CS(=O)(=O)c1ccc(-c2ccc(Cn3cc(C(=O)O)c(=O)c4cccc(F)c43)nc2)cc1
778	–	O=C(O)c1cn(Cc2ccc(-c3cccnc3)nn2)c2c(F)cccc2c1=O
680	–	O=C(O)c1cn(Cc2ccc(-c3cncc(F)c3)cn2)c2c(F)cccc2c1=O
21	fold change (FC) [3]: 45	Nc1cccc(-c2ccc(Cn3cc(C(=O)O)c(=O)c4cccc(F)c43)nc2)c1
604	Emax [2]: 97%	O=C(O)c1cn(Cc2ccc(-c3ccccc3)nc2)c2c(F)cccc2c1=O
65	–	O=C(O)c1cn(Cc2ccc(-c3ccc4[nH]ccc4c3)nc2)c2c(F)cccc2c1=O
110	–	CN(C)c1cccc(-c2ccc(Cn3cc(C(=O)O)c(=O)c4cccc(F)c43)nc2)c1
370	concentration at 2 h [4]: 25 nM; Kp at 2 h [5]: 0.05; concentration at 2 h [6]: 2790 nM; concentration at 2 h [7]: 154 nM	O=C(O)c1cn(Cc2ccc(-c3cccnc3)cn2)c2c(F)cccc2c1=O
89	–	COc1cccc(-c2ccc(Cn3cc(C(=O)O)c(=O)c4cccc(F)c43)nc2)c1
390	Emax [2]: 97%	O=C(O)c1cn(Cc2ccc(-c3ccccc3)nn2)c2c(F)cccc2c1=O
4000	Emax [2]: 88%	O=C(O)c1cn(Cc2cnc(-c3ccccc3)nc2)c2c(F)cccc2c1=O
190	–	O=C(O)c1cn(Cc2ccc(-c3ccc(F)cc3)nc2)c2c(F)cccc2c1=O
28	Kp at 2 h [5]: 0.4; concentration at 2 h [6]: 382 nM; concentration at 2 h [7]: 154 nM	CS(=O)(=O)c1cccc(-c2ccc(Cn3cc(C(=O)O)c(=O)c4cccc(F)c43)cn2)c1
200	–	Nc1ccc(-c2ccc(Cn3cc(C(=O)O)c(=O)c4cccc(F)c43)nc2)cn1
82	–	CN(C)c1ccc(-c2ccc(Cn3cc(C(=O)O)c(=O)c4cccc(F)c43)nc2)cn1
8660	–	O=C(O)c1cn(Cc2ccc(-c3ccc4[nH]ccc4c3)nn2)c2c(F)cccc2c1=O
